Assay results as given in ChEMBL document CHEMBL5058577, “EUbOPEN Chemogenomics Library 2 (Multiplex)” (2022).

System: HEK-293T
Test: Multiplex assay against HEK293T
Format: toxicity, cell-based
Conditions: human
In short: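 Live cells carried four stains from seeding: Hoechst33342, BioTracker Green Microtubule Cytoskeleton Dye, MitoTracker Red and Annexin V Alexa Fluor 680. They were imaged on a CQ1 microscope at 37°C and 5% CO2 after compound addition. Using CellPathfinder machine-learning gating, cells were split into Hoechst high-intensity objects or normal cells, normal cells into healthy, pyknosed or fragmented nuclei, and pyknosed cells into mitotic or apoptotic; tubulin, mitochondrial-mass and membrane-permeability phenotypes are per cents of healthy-nucleus cells.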

[1] = 12 h, 1 µM, compound concentration 1 uM, replicate 1
[2] = 12 h, 1 µM, compound concentration 1 uM, replicate 2
[3] = 12 h, 10 µM, compound concentration 10 uM, replicate 1
[4] = 12 h, 10 µM, compound concentration 10 uM, replicate 2
[5] = 24 h, 1 µM, compound concentration 1 uM, replicate 1
[6] = 24 h, 1 µM, compound concentration 1 uM, replicate 2
[7] = 24 h, 10 µM, compound concentration 10 uM, replicate 1
[8] = 24 h, 10 µM, compound concentration 10 uM, replicate 2
[9] = 48 h, 1 µM, compound concentration 1 uM, replicate 1
[10] = 48 h, 1 µM, compound concentration 1 uM, replicate 2
[11] = 48 h, 10 µM, compound concentration 10 uM, replicate 1
[12] = 48 h, 10 µM, compound concentration 10 uM, replicate 2

Structure (SMILES): N#Cc1cc(F)cc(-c2nc(-c3ccc(F)cn3)no2)c1
- Population Apoptotic (%) [1]: 38%
- Population Fragmented Nuclei (%) [1]: 10%
- Population Healthy Nuclei (%) [1]: 76%
- Population Hoechst High Intensity Objects (%) [1]: 5%
- Population Membrane Permeable-Phenotype (%) [1]: 0%
- Population Mitochondria Different-Phenotype (%) [1]: 41%
- Population Mitotic Cells (%) [1]: 61%
- Population Normal (%) [1]: 95%
- Population Pyknosed Nuclei (%) [1]: 12%
- Population Tubulin-Different-Phenotype (%) [1]: 25%
- Total Cell Count [1]: 280
- Population Apoptotic (%) [2]: 64%
- Population Fragmented Nuclei (%) [2]: 6%
- Population Healthy Nuclei (%) [2]: 77%
- Population Hoechst High Intensity Objects (%) [2]: 8%
- Population Mitochondria Different-Phenotype (%) [2]: 55%
- Population Mitotic Cells (%) [2]: 36%
- Population Normal (%) [2]: 91%
- Population Pyknosed Nuclei (%) [2]: 15%
- Population Tubulin-Different-Phenotype (%) [2]: 22%
- Total Cell Count [2]: 342
- Population Apoptotic (%) [3]: 45%
- Population Fragmented Nuclei (%) [3]: 10%
- Population Healthy Nuclei (%) [3]: 73%
- Population Hoechst High Intensity Objects (%) [3]: 4%
- Population Membrane Permeable-Phenotype (%) [3]: 0%
- Population Mitochondria Different-Phenotype (%) [3]: 51%
- Population Mitotic Cells (%) [3]: 55%
- Population Normal (%) [3]: 95%
- Population Pyknosed Nuclei (%) [3]: 16%
- Population Tubulin-Different-Phenotype (%) [3]: 29%
- Total Cell Count [3]: 383
- Population Fragmented Nuclei (%) [4]: 8%
- Population Healthy Nuclei (%) [4]: 77%
- Population Hoechst High Intensity Objects (%) [4]: 10%
- Population Mitochondria Different-Phenotype (%) [4]: 61%
- Population Mitotic Cells (%) [4]: 54%
- Population Normal (%) [4]: 89%
- Population Pyknosed Nuclei (%) [4]: 13%
- Population Tubulin-Different-Phenotype (%) [4]: 22%
- Total Cell Count [4]: 269
- Population Apoptotic (%) [5]: 43%
- Population Fragmented Nuclei (%) [5]: 9%
- Population Healthy Nuclei (%) [5]: 77%
- Population Hoechst High Intensity Objects (%) [5]: 6%
- Population Membrane Permeable-Phenotype (%) [5]: 0%
- Population Mitochondria Different-Phenotype (%) [5]: 19%
- Population Mitotic Cells (%) [5]: 56%
- Population Normal (%) [5]: 93%
- Population Pyknosed Nuclei (%) [5]: 12%
- Population Tubulin-Different-Phenotype (%) [5]: 12%
- Total Cell Count [5]: 353
- Population Apoptotic (%) [6]: 48%
- Population Fragmented Nuclei (%) [6]: 7%
- Population Healthy Nuclei (%) [6]: 82%
- Population Hoechst High Intensity Objects (%) [6]: 7%
- Population Mitochondria Different-Phenotype (%) [6]: 36%
- Population Mitotic Cells (%) [6]: 51%
- Population Normal (%) [6]: 92%
- Population Pyknosed Nuclei (%) [6]: 9%
- Population Tubulin-Different-Phenotype (%) [6]: 15%
- Total Cell Count [6]: 463
- Population Apoptotic (%) [7]: 41%
- Population Fragmented Nuclei (%) [7]: 10%
- Population Healthy Nuclei (%) [7]: 74%
- Population Hoechst High Intensity Objects (%) [7]: 4%
- Population Membrane Permeable-Phenotype (%) [7]: 0%
- Population Mitochondria Different-Phenotype (%) [7]: 34%
- Population Mitotic Cells (%) [7]: 58%
- Population Normal (%) [7]: 95%
- Population Pyknosed Nuclei (%) [7]: 14%
- Population Tubulin-Different-Phenotype (%) [7]: 18%
- Total Cell Count [7]: 479
- Population Apoptotic (%) [8]: 39%
- Population Healthy Nuclei (%) [8]: 79%
- Population Hoechst High Intensity Objects (%) [8]: 8%
- Population Mitochondria Different-Phenotype (%) [8]: 40%
- Population Mitotic Cells (%) [8]: 60%
- Population Normal (%) [8]: 91%
- Population Pyknosed Nuclei (%) [8]: 9%
- Population Tubulin-Different-Phenotype (%) [8]: 12%
- Total Cell Count [8]: 363
- Population Apoptotic (%) [9]: 35%
- Population Fragmented Nuclei (%) [9]: 15%
- Population Healthy Nuclei (%) [9]: 77%
- Population Hoechst High Intensity Objects (%) [9]: 1%
- Population Membrane Permeable-Phenotype (%) [9]: 1%
- Population Mitochondria Different-Phenotype (%) [9]: 16%
- Population Mitotic Cells (%) [9]: 64%
- Population Normal (%) [9]: 98%
- Population Pyknosed Nuclei (%) [9]: 6%
- Population Tubulin-Different-Phenotype (%) [9]: 11%
- Total Cell Count [9]: 585
- Population Apoptotic (%) [10]: 27%
- Population Fragmented Nuclei (%) [10]: 11%
- Population Healthy Nuclei (%) [10]: 81%
- Population Hoechst High Intensity Objects (%) [10]: 0%
- Population Mitochondria Different-Phenotype (%) [10]: 18%
- Population Mitotic Cells (%) [10]: 72%
- Population Normal (%) [10]: 99%
- Population Tubulin-Different-Phenotype (%) [10]: 10%
- Total Cell Count [10]: 715
- Population Apoptotic (%) [11]: 39%
- Population Fragmented Nuclei (%) [11]: 16%
- Population Healthy Nuclei (%) [11]: 75%
- Population Hoechst High Intensity Objects (%) [11]: 1%
- Population Membrane Permeable-Phenotype (%) [11]: 1%
- Population Mitochondria Different-Phenotype (%) [11]: 18%
- Population Mitotic Cells (%) [11]: 60%
- Population Normal (%) [11]: 98%
- Population Pyknosed Nuclei (%) [11]: 8%
- Population Tubulin-Different-Phenotype (%) [11]: 9%
- Total Cell Count [11]: 643
- Population Apoptotic (%) [12]: 48%
- Population Healthy Nuclei (%) [12]: 77%
- Population Hoechst High Intensity Objects (%) [12]: 4%
- Population Mitochondria Different-Phenotype (%) [12]: 22%
- Population Mitotic Cells (%) [12]: 51%
- Population Normal (%) [12]: 95%
- Population Pyknosed Nuclei (%) [12]: 5%
- Population Tubulin-Different-Phenotype (%) [12]: 11%
- Total Cell Count [12]: 501
